Key:
Type in all cases: functional, cell-based
[1] = test system: LoVo; test: Cytotoxicity against human LoVo cells by MTT assay
How it was run: (§1)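 In vitro cytotoxicity testing against a panel of eight cultured human tumor lines. Tissue origins: Lovo (colorectal cancer), Hepg2 (hepatoma), OSRC-2 (renal carcinoma), A549 (lung epithelial carcinoma), SKOV3 (ovarian carcinoma), HeLa (cervical cancer), MCF-7 (breast cancer) and SGC-7901 (gastric adenocarcinoma).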

[2] = test system: MCF7; test: Cytotoxicity against human MCF7 cells by MTT assay; how it was run: as §1
[3] = test system: SGC-7901; test: Cytotoxicity against human SGC7901 cells by MTT assay; how it was run: as §1
[4] = test system: HeLa; test: Cytotoxicity against human HeLa cells by MTT assay; how it was run: as §1
[5] = test system: OS-RC-2; test: Cytotoxicity against human OS-RC2 cells by MTT assay; how it was run: as §1
[6] = test system: SK-OV-3; test: Cytotoxicity against human SKOV3 cells by MTT assay; how it was run: as §1
[7] = test system: HepG2; test: Cytotoxicity against human HepG2 cells by MTT assay; how it was run: as §1
[8] = test system: A549; test: Cytotoxicity against human A549 cells by MTT assay; how it was run: as §1

Measured: IC50

CC1=C2[C@H](O)C3=C(C=O)[C@H]4C[C@H]4[C@]3(C)C[C@@H]2OC1=O [CHLORAJAPOLIDE A]
> 10 µM: [1] | [2] | [3] | [4] | [5] | [6] | [7] | [8]

CC1=C2C[C@@H]3[C@@](C)(C[C@@H]2OC1=O)[C@@H]1C[C@@H]1[C@]3(O)CO [CHLORAJAPOLIDE D]
> 10 µM: [1] | [2] | [3] | [4] | [5] | [6] | [7] | [8]

CC1=C2[C@@H]3O[C@H](O)C4=C3[C@@](C)(C[C@@H]2OC1=O)[C@@H]1C[C@H]41 [CHLORAJAPOLIDE B]
> 10 µM: [1] | [2] | [3] | [4] | [5] | [6] | [7] | [8]

C/C=C(\C)C(=O)OC[C@@]1(O)C2[C@@H](O)C3=C(COC(=O)CCC(=O)OC)C(=O)O[C@@]34[C@@H]3C5=C(C[C@H]4[C@@]2(C)[C@@H]2C[C@@H]21)[C@H]1C[C@H]1[C@]5(C)[C@@H](O)C(=O)/C3=C(/C)C(=O)OC (some centres undefined) [CHLORAJAPONOL]
> 10 µM: [1] | [2] | [3] | [4] | [5] | [6] | [7] | [8]

CC1=C2CC3=C(CO)[C@H]4C[C@H]4[C@]3(C)C[C@@H]2OC1=O [CHLORAJAPOLIDE C]
> 10 µM: [1] | [2] | [3] | [4] | [5] | [6] | [7] | [8]

C=C1[C@H]2C[C@H]2[C@]2(C)C[C@]3(O[C@@H]4O[C@H](CO)[C@@H](O)[C@H](O)[C@H]4O)OC(=O)C(C)=C3C[C@@H]12 [CHLORAJAPOSIDE]
> 10 µM: [1] | [2] | [3] | [4] | [5] | [6] | [7] | [8]

CC1=C2C[C@@H]3[C@@](C)(C[C@]2(O)OC1=O)[C@H](O)CC[C@@]3(C)O [CHLORAEUDOLIDE]
> 10 µM: [1] | [2] | [3] | [4] | [5] | [6] | [7] | [8]

CO[C@@]12OC(=O)C(CO)=C1C[C@H]1[C@H](COC(C)=O)[C@H]3C[C@H]3[C@]1(C)[C@@H]2O [CHLORAJAPOLIDE E]
> 10 µM: [1] | [2] | [3] | [4] | [5] | [6] | [7] | [8]
